Legend:
[1] = Selectivity ratio of IC50 for TYK2 (unknown origin) to IC50 for JAK2 (unknown origin)
BaF3 [2] = experiment: Induction of apoptosis in mouse BaF3 cells harbouring JAK2 V617F mutant assessed as necrotic cells at 80 nM incubated for 24 hrs by Annexin V / propidium iodide staining based flow cytometry analysis (reference value: 0.64 %); type: functional
Method in brief: (§1)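 Ba/F3 JAK2V617F cells exposed to compound at 20, 40, 80, 160 and 320 nM, then analysed for apoptosis by flow cytometry. Significance vs control by Dunnett's t test.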

BaF3 [3] = experiment: Induction of apoptosis in mouse BaF3 cells harbouring JAK2 V617F mutant assessed as late apoptotic cells at 40 nM incubated for 24 hrs by Annexin V / propidium iodide staining based flow cytometry analysis (reference value: 12.2 %); type: functional
Method in brief: as §1

BaF3 [4] = experiment: Induction of apoptosis in mouse BaF3 cells harbouring JAK2 V617F mutant assessed as necrotic cells at 320 nM incubated for 24 hrs by Annexin V / propidium iodide staining based flow cytometry analysis (reference value: 0.64 %); type: functional
Method in brief: as §1

BaF3 [5] = experiment: Induction of cell cycle arrest in mouse BaF3 cells harbouring JAK2 […] mutant assessed as accumulation of cells at G2/M phase at 8 nM incubated for 24 hrs by propidium iodide staining based flow cytometry analysis (reference value: 9.34 %); type: functional
BaF3 [6] = experiment: Induction of cell cycle arrest in mouse BaF3 cells harbouring JAK2 […] mutant assessed as accumulation of cells at S phase at 4 nM incubated for 24 hrs by propidium iodide staining based flow cytometry analysis (reference value: 33.80 %); type: functional
[7] = Selectivity ratio of IC50 for FLT3 (unknown origin) to IC50 for JAK2 (unknown origin)
BaF3 [8] = experiment: Induction of cell cycle arrest in mouse BaF3 cells harbouring JAK2 […] mutant assessed as accumulation of cells at S phase at 16 nM incubated for 24 hrs by propidium iodide staining based flow cytometry analysis (reference value: 33.80 %); type: functional
BaF3 [9] = experiment: Induction of cell cycle arrest in mouse BaF3 cells harbouring JAK2 […] mutant assessed as accumulation of cells at G0/G1 phase at 0.5 nM incubated for 24 hrs by propidium iodide staining based flow cytometry analysis (reference value: 56.85 %); type: functional
BaF3 [10] = experiment: Induction of cell cycle arrest in mouse BaF3 cells harbouring JAK2 […] mutant assessed as accumulation of cells at G2/M phase at 16 nM incubated for 24 hrs by propidium iodide staining based flow cytometry analysis (reference value: 9.34 %); type: functional
BaF3 [11] = experiment: Induction of apoptosis in mouse BaF3 cells harbouring JAK2 V617F mutant assessed as late apoptotic cells at 160 nM incubated for 24 hrs by Annexin V / propidium iodide staining based flow cytometry analysis (reference value: 12.2 %); type: functional
Method in brief: as §1

BaF3 [12] = experiment: Induction of cell cycle arrest in mouse BaF3 cells harbouring JAK2 […] mutant assessed as accumulation of cells at G0/G1 phase at 4 nM incubated for 24 hrs by propidium iodide staining based flow cytometry analysis (reference value: 56.85 %); type: functional
BaF3 [13] = experiment: Induction of apoptosis in mouse BaF3 cells harbouring JAK2 V617F mutant assessed as viable cells at 40 nM incubated for 24 hrs by Annexin V / propidium iodide staining based flow cytometry analysis (reference value: 72.8 %); type: functional; conditions: read-out: Activity
Method in brief: as §1

BaF3 [14] = experiment: Induction of cell cycle arrest in mouse BaF3 cells harbouring JAK2 […] mutant assessed as accumulation of cells at G2/M phase at 4 nM incubated for 24 hrs by propidium iodide staining based flow cytometry analysis (reference value: 9.34 %); type: functional
BaF3 [15] = experiment: Induction of cell cycle arrest in mouse BaF3 cells harbouring JAK2 […] mutant assessed as accumulation of cells at S phase at 8 nM incubated for 24 hrs by propidium iodide staining based flow cytometry analysis (reference value: 33.80 %); type: functional
BaF3 [16] = experiment: Induction of apoptosis in mouse BaF3 cells harbouring JAK2 V617F mutant assessed as early apoptotic cells at 40 nM incubated for 24 hrs by Annexin V / propidium iodide staining based flow cytometry analysis (reference value: 14.4 %); type: functional
Method in brief: as §1

BaF3 [17] = experiment: Induction of apoptosis in mouse BaF3 cells harbouring JAK2 V617F mutant assessed as late apoptotic cells at 20 nM incubated for 24 hrs by Annexin V / propidium iodide staining based flow cytometry analysis (reference value: 12.2 %); type: functional
Method in brief: as §1

BaF3 [18] = experiment: Induction of cell cycle arrest in mouse BaF3 cells harbouring JAK2 […] mutant assessed as accumulation of cells at G2/M phase at 2 nM incubated for 24 hrs by propidium iodide staining based flow cytometry analysis (reference value: 9.34 %); type: functional
BaF3 [19] = experiment: Induction of apoptosis in mouse BaF3 cells harbouring JAK2 V617F mutant assessed as late apoptotic cells at 80 nM incubated for 24 hrs by Annexin V / propidium iodide staining based flow cytometry analysis (reference value: 12.2 %); type: functional
Method in brief: as §1

BaF3 [20] = experiment: Induction of apoptosis in mouse BaF3 cells harbouring JAK2 V617F mutant assessed as early apoptotic cells at 160 nM incubated for 24 hrs by Annexin V / propidium iodide staining based flow cytometry analysis (reference value: 14.4 %); type: functional
Method in brief: as §1

BaF3 [21] = experiment: Induction of apoptosis in mouse BaF3 cells harbouring JAK2 V617F mutant assessed as necrotic cells at 160 nM incubated for 24 hrs by Annexin V / propidium iodide staining based flow cytometry analysis (reference value: 0.64 %); type: functional
Method in brief: as §1

[22] = target: Tyrosine-protein kinase JAK2 (Mus musculus, UniProt Q62120, V617F); experiment: Inhibition of JAK2 V617F mutant in mouse BaF3 cells; type: cell-based
Sequence of Tyrosine-protein kinase JAK2 (Mus musculus, UniProt Q62120, V617F) (Q62120 as listed by the source V617F): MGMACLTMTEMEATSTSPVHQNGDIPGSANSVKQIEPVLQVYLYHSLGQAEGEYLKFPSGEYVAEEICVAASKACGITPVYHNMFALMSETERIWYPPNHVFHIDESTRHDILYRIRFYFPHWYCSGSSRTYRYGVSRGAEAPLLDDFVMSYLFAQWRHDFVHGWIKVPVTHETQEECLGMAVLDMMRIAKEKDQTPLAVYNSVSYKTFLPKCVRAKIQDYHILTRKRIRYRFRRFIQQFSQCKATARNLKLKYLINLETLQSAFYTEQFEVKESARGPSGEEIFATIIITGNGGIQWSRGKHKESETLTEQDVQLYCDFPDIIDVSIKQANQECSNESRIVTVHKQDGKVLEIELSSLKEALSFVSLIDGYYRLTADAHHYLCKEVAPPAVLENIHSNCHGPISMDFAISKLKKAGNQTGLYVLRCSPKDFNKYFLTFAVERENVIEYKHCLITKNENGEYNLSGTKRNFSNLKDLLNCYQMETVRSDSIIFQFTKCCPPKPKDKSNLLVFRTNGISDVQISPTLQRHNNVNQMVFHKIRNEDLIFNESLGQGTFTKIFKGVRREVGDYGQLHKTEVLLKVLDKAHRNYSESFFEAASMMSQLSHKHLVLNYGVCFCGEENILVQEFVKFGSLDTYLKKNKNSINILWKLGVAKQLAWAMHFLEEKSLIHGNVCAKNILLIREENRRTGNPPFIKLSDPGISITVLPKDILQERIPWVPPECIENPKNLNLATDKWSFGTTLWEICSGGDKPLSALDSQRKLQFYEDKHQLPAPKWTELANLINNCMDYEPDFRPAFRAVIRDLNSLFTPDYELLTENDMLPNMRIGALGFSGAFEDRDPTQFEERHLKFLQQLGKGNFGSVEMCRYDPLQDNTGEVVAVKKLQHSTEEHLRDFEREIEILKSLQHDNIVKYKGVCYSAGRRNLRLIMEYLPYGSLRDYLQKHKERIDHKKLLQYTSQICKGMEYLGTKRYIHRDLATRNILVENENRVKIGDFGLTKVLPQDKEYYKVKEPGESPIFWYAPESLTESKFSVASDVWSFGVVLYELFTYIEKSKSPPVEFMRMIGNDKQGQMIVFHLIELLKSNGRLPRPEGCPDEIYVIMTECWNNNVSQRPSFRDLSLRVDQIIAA
Method in brief: (§2)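 Cell proliferation assay. IC50 is the concentration that inhibits proliferation by 50%, taken from dose–response curves. Mean ± SEM of at least three independent experiments.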

BaF3 [23] = experiment: Induction of apoptosis in mouse BaF3 cells harbouring JAK2 V617F mutant assessed as viable cells at 80 nM incubated for 24 hrs by Annexin V / propidium iodide staining based flow cytometry analysis (reference value: 72.8 %); type: functional; conditions: read-out: Activity
Method in brief: as §1

BaF3 [24] = experiment: Induction of apoptosis in mouse BaF3 cells harbouring JAK2 V617F mutant assessed as early apoptotic cells at 320 nM incubated for 24 hrs by Annexin V / propidium iodide staining based flow cytometry analysis (reference value: 14.4 %); type: functional
Method in brief: as §1

BaF3 [25] = experiment: Induction of apoptosis in mouse BaF3 cells harbouring JAK2 V617F mutant assessed as early apoptotic cells at 80 nM incubated for 24 hrs by Annexin V / propidium iodide staining based flow cytometry analysis (reference value: 14.4 %); type: functional
Method in brief: as §1

[26] = target: Tyrosine-protein kinase JAK2 (Homo sapiens, UniProt O60674, V617F); experiment: Inhibition of JAK2 V617F mutant in human SET2 cells; type: cell-based
Sequence of Tyrosine-protein kinase JAK2 (Homo sapiens, UniProt O60674, V617F) (O60674 whole entry V617F): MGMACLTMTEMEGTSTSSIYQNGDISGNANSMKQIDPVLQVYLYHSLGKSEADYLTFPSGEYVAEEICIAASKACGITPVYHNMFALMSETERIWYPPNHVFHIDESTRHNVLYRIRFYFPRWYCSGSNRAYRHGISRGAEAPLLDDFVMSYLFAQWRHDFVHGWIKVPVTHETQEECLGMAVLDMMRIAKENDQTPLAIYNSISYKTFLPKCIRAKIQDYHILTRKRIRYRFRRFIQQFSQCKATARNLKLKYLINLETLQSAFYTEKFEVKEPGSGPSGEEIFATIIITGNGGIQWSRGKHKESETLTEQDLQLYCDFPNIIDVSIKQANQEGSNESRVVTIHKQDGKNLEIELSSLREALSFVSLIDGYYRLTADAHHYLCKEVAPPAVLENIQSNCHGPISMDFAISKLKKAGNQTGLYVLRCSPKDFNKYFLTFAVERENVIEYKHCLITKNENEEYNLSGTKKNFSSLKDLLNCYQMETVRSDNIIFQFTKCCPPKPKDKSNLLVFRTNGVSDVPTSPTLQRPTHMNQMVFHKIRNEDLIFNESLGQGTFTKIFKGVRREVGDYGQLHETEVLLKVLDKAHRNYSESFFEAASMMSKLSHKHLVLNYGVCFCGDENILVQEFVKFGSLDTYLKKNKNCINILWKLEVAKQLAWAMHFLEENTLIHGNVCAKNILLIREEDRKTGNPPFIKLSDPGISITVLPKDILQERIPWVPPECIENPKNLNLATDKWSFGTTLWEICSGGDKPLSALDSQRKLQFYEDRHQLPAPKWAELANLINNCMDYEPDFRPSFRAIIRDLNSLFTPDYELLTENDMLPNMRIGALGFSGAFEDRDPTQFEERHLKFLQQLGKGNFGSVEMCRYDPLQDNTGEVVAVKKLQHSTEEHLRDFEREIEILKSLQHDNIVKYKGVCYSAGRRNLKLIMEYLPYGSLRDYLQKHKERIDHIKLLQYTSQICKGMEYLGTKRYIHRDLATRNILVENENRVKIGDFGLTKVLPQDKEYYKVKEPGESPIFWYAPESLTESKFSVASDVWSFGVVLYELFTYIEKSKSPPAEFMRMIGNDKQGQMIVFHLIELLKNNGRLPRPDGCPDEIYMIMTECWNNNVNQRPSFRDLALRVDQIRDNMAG
Method in brief: as §2

BaF3 [27] = experiment: Induction of apoptosis in mouse BaF3 cells harbouring JAK2 V617F mutant assessed as viable cells at 20 nM incubated for 24 hrs by Annexin V / propidium iodide staining based flow cytometry analysis (reference value: 72.8 %); type: functional; conditions: read-out: Activity
Method in brief: as §1

[28] = Selectivity ratio of IC50 for JAK3 (unknown origin) to IC50 for JAK2 (unknown origin)

Compound	Ratio IC50 [1]	Activity (BaF3 [2]) [%]	Activity (BaF3 [3]) [%]	Activity (BaF3 [4]) [%]	Activity (BaF3 [5]) [%]	Activity (BaF3 [6]) [%]	Ratio IC50 [7]	Activity (BaF3 [8]) [%]	Activity (BaF3 [9]) [%]	Activity (BaF3 [10]) [%]	Activity (BaF3 [11]) [%]	Activity (BaF3 [12]) [%]	viability at 0.04 µM (BaF3 [13]) [%]	Activity (BaF3 [14]) [%]	Activity (BaF3 [15]) [%]	Activity (BaF3 [16]) [%]	Activity (BaF3 [17]) [%]	Activity (BaF3 [18]) [%]	Activity (BaF3 [19]) [%]	Activity (BaF3 [20]) [%]	further results
Cc1cnc(Nc2ccc3c(c2)CCN(C(=O)/C=C/CN(C)C)C3)nc1-c1cnn(C(C)C)c1	25	2.64	15.6	3.48	8.98	33.33	20.7	31.63	55.96	8.95	30.7	57.34	61.1	9.33	32.2	22.4	12	15.52	25.4	48.1	Activity (BaF3 [21]): 1.89%; IC50 ([22]; baf3): 41 nM; viability at 0.08 µM (BaF3 [23]): 38.8%; Activity (BaF3 [24]): 47%; Activity (BaF3 [25]): 33.2%; IC50 [26]: 475 nM; viability at 0.02 µM (BaF3 [27]): 68.6%; Ratio IC50 [28]: 31
C=CS(=O)(=O)NCc1ccc(Nc2ncc(C)c(-c3cnn(C(C)C)c3)n2)cc1	41.2	3.39	26.2	4.33	8.38	29.44	93.4	20.76	59.23	9.93	35.8	62.95	44.1	7.62	27.77	26.4	20	8.29	38.7	37.5	Activity (BaF3 [21]): 3.8%; IC50 [22]: 25.3 nM; viability at 0.08 µM (BaF3 [23]): 22.3%; Activity (BaF3 [24]): 31%; Activity (BaF3 [25]): 35.7%; IC50 [26]: 44.3 nM; viability at 0.02 µM (BaF3 [27]): 53.7%; Ratio IC50 [28]: 54.6

— ChEMBL document CHEMBL5325511, “Discovery of N-(4-(Aminomethyl)phenyl)-5-methylpyrimidin-2-amine Derivatives as Potent and Selective JAK2 Inhibitors” (ACS Med Chem Lett, 2023)
